One experiment addresses T1, Ephrin type-B receptor 4 (Homo sapiens) (UniProt P54760).
T1 sequence (whole entry): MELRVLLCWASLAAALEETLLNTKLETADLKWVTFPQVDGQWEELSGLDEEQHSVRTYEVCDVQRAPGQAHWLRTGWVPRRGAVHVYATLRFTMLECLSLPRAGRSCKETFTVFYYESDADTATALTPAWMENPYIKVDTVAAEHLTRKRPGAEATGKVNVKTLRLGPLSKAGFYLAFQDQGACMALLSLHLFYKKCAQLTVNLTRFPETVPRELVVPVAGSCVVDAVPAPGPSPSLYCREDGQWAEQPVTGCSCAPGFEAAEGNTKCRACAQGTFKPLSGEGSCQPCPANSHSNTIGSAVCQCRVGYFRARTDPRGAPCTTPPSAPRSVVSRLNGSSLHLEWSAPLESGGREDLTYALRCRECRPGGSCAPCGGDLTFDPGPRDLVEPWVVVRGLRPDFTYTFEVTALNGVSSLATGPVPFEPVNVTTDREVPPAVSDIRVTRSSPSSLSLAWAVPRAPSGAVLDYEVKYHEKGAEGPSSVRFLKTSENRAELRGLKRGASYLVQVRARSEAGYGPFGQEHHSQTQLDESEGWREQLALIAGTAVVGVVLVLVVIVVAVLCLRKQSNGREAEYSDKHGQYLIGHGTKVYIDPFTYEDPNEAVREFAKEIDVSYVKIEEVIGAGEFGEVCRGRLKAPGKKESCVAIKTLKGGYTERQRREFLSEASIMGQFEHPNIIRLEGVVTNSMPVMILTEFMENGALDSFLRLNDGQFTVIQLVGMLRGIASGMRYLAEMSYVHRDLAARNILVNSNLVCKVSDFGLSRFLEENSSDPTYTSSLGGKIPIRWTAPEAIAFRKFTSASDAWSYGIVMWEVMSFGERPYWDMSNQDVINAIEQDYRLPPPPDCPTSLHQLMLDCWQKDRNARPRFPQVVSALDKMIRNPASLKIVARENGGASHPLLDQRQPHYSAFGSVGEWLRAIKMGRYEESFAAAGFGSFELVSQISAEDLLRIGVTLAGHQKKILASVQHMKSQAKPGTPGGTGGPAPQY
As to the kind of experiment: Inhibition of EphB4 assessed as blockade of synthetic substrate phosphorylation at 10 uM by FRET assay. Also on record: scale not given: the % may be the effect or the level left. Summed up: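 Z'-LYTE FRET kinase assay with Tyr 1 peptide substrate. Final EphB4 25 ng/μL, ATP 125 μM (near Km), 30 °C for 2 h. Excitation 400 nm, emission at 445 and 520 nm, read as fluorescence progress curves. Inhibition of substrate phosphorylation was measured.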
Take `CCCCn1c(-c2cccc(C)c2)cn2c3c(=O)[nH]c(=O)n(C)c3nc12`: the Activity stood at 37%.
The same measure, in the same setting: the same measure for `CCCCn1c(-c2ccc(C)cc2)cn2c3c(=O)[nH]c(=O)n(C)c3nc12`: 38%; for `COc1ccccc1-n1c(-c2ccc(O)cc2)cn2c3c(=O)[nH]c(=O)n(C)c3nc12`: 59%; for `COc1ccccc1-n1c(-c2ccccc2O)cn2c3c(=O)[nH]c(=O)n(C)c3nc12`: 64%.
Still for that read-out and setting: to `COc1ccccc1-n1c(-c2cccc3c2OCO3)cn2c3c(=O)[nH]c(=O)n(C)c3nc12` belongs 30%; to `CCCCn1c(-c2cccc(OC)c2)cn2c3c(=O)[nH]c(=O)n(C)c3nc12`, 36%; to `Cn1c(=O)[nH]c(=O)c2c1nc1n(CCCCO)c(-c3ccc4c(c3)OCO4)cn21`, 42%.

The target of a further experiment is T2, Ephrin type-B receptor 4 (Homo sapiens, UniProt P54760).
T2 sequence (P54760 whole entry): T1 sequence (whole entry)
As to the kind of experiment: Inhibition of EphB4 by [gamma33-P]ATP based assay.
As usually defined, the IC50 is the midpoint of a concentration-inhibition curve. In turn, `COc1ccccc1-n1c(-c2cccc(O)c2)cn2c3c(=O)[nH]c(=O)n(C)c3nc12` came in with an IC50 of 0.213 µM.
As for `Cn1c(=O)[nH]c(=O)c2c1nc1n(CCCCO)c(-c3ccccc3)cn21`, the IC50 worked out at 5.68 µM.

In the next experiment the target is T2, Ephrin type-B receptor 4. In words: Inhibition of EphB4 assessed as blockade of synthetic substrate phosphorylation by FRET assay.
Consider `COc1ccccc1-n1c(-c2ccc(F)cc2)cn2c3c(=O)[nH]c(=O)[nH]c3nc12`, for which the IC50 came to 5.4 µM.
Still for that read-out and setting: to `COc1ccccc1-n1c(-c2ccc(C#N)cc2)cn2c3c(=O)[nH]c(=O)n(C)c3nc12` belongs above 20 µM; to `CCCCn1c(-c2ccc(OC)cc2)cn2c3c(=O)[nH]c(=O)n(C)c3nc12`, above 10 µM; to `CCCCn1c(-c2ccc(O)cc2)cn2c3c(=O)[nH]c(=O)n(C)c3nc12`, 0.558 µM.
Same read-out and setting: the same measure for `COc1ccccc1-n1c(-c2ccc(O)cc2C)cn2c3c(=O)[nH]c(=O)n(C)c3nc12`: 0.236 µM.
Still for that read-out and setting: the same measure for `COc1ccccc1-n1c(-c2ccccc2)cn2c3c(=O)[nH]c(=O)n(Cc4ccccc4)c3nc12`: above 10 µM.
For `COc1ccccc1-n1c(-c2cccc(O)c2C)cn2c3c(=O)[nH]c(=O)n(C)c3nc12`, the concentration for half-maximal inhibition (IC50) came to 1.2 µM.
Same read-out and setting: the same measure for `COc1ccccc1-n1c(-c2ccc(C(=O)O)cc2)cn2c3c(=O)[nH]c(=O)n(C)c3nc12`: above 20 µM.
On the same count and under the same terms, the same measure for `COc1ccccc1-n1c(-c2cccc(O)c2)cn2c3c(=O)[nH]c(=O)n(C)c3nc12`: 0.368 µM; for `COc1ccccc1-n1c(-c2ccc3c(c2)OCO3)cn2c3c(=O)[nH]c(=O)n(C)c3nc12`: above 20 µM; for `COc1ccccc1-n1c(-c2cccc(C)c2)cn2c3c(=O)[nH]c(=O)n(C)c3nc12`: above 10 µM.
Consider `COc1ccccc1-n1c(-c2ccc(F)cc2)cn2c3c(=O)[nH]c(=O)n(Cc4ccccc4)c3nc12`, for which the IC50 is above 10 µM.
For the molecule `COc1ccccc1-n1c(-c2ccc([N+](=O)[O-])cc2)cn2c3c(=O)[nH]c(=O)n(C)c3nc12`, the half-maximal inhibitory concentration (IC50) is above 20 µM.
Still for that read-out and setting: to `CCCCn1c(-c2ccccc2OC)cn2c3c(=O)[nH]c(=O)n(C)c3nc12` belongs above 10 µM; to `CCCCn1c(-c2ccccc2O)cn2c3c(=O)[nH]c(=O)n(C)c3nc12`, 1.6 µM.
In the case of `CCCCn1c(-c2cccc(O)c2)cn2c3c(=O)[nH]c(=O)n(C)c3nc12`, the concentration for half-maximal inhibition (IC50) was determined as 0.691 µM.

The values are drawn from ChEMBL document CHEMBL1154183, “Structure-based optimization of potent and selective inhibitors of the tyrosine kinase erythropoietin producing human hepatocellular carcinoma receptor B4 (EphB4)” (J Med Chem, 2009).
